One series concerns the target Trypsin (Homo sapiens) (UniProt P07477+P07478+P35030). The series is described as follows: Inhibition of trypsin (unknown origin) using Boc-Val-Pro-Arg-AMC as substrate at 50 uM preincubated with enzyme for 15 mins followed by substrate addition and measured for 15 mins by fluorimetric assay. It counts as protein assay. Conditions: time 30.0 min.
The target of series [1] is Genome polyprotein (dengue virus type 2) (UniProt P29990). Nature of the series: Inhibition of DENV2 NS2B-NS3 protease expressed in Escherichia coli BL21 lambda(DE3) using FRET substrate preincubated with enzyme for 15 mins in presence of detergent CHAPS followed by substrate addition for 15 mins by fluorescence based analysis. Conditions: time 30.0 min.
In series [2] the target is Prothrombin (Homo sapiens) (UniProt P00734). The series is described as follows: Inhibition of thrombin in human plasma using Boc-Val-Pro-Arg-AMC as substrate at 25 uM preincubated with enzyme for 15 mins followed by substrate addition and measured for 15 mins by fluorimetric assay. It counts as cell-free. Conditions: time 30.0 min.
The target of series [3] is Genome polyprotein (dengue virus type 2) (UniProt P29990). The series is described as follows: Inhibition of NS2B-NS3 protease in DENV2proHeLa system assessed as inhibition of luciferase signal at 12.5 uM incubated for 24 hrs by luciferase reporter gene assay. The series is classed as cell-based. The note with it: HeLa. An outline of the steps:
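Stable DENV2proHeLa cells seeded at 2 × 10⁴/well and dosed immediately, then incubated 24 h at 37 °C. Cells lysed 15 min at room temperature. Luciferase read with coelenterazine (2.75 μM in PBS) injection, luminescence 5 s. Triplicates; percent inhibition calculated relative to untreated control; background from cell-free wells.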
Background: In a reporter assay the amount or activity of a reporter protein is the signal.

Series [4] can be described thus: Cytotoxicity against human HeLa cells assessed as reduction in cell viability incubated for 24 hrs by CellTiter-Blue assay. It counts as cell-based. An outline of the steps: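 Viability by CellTiter-Blue in HeLa or Huh-7 cells exposed to compound dilutions. Plates run in parallel with the reporter assay (HeLa) or the virus titer assay (Huh-7).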
Another series has as its target Genome polyprotein (dengue virus type 2, UniProt P29990). The series is described as follows: Inhibition of NS2B-NS3 protease in DENV2proHeLa system assessed as inhibition of luciferase signal incubated for 24 hrs by luciferase reporter gene assay. The series is classed as cell-based, HeLa. Put shortly:
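HeLa cells stably carrying the reporter system, 2 × 10⁴ per well, given inhibitor at seeding and held 24 h at 37 °C. Cells lysed 15 min at room temperature. Luciferase read for 5 s after injecting coelenterazine (2.75 μM in PBS). Triplicate wells per concentration; percent inhibition taken against untreated cells. EC50/EC90 from 4-parameter dose-response fit, background from cell-free wells subtracted.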

pEC50: −log10 of the molar value. Active and inactive are the calls of the source. Where only a bound is given, the exact number is not on record here.

For orientation: inhibition means the change of the read-out against control, counted positive when it falls. Broadly, the CC50 is the concentration that lowers cell viability or growth by half. For `CCCC[C@H](NC(C)=O)C(=O)N[C@H](C(=O)NCc1ccc(C(N)=O)cc1)c1ccc(OCc2ccccc2)cc1`, the inhibition entry (at Trypsin (Homo sapiens); in series [2]) was “inactive” throughout. Also, the inhibition result in series [1] was “Active”. Besides, in series [3], the inhibition was 16%. In series [4], the CC50 at 24 h was greater than 50 µM.
Regarding `CCCCCC(=O)N[C@H](C(=O)NCc1ccc(C(N)=O)cc1)c1ccc(OCc2ccc(O)cc2)cc1`, the inhibition entry (on Trypsin (Homo sapiens); in series [2]) was “inactive” each time. For the same molecule, the inhibition result in series [1] was “Active”. The inhibition in series [3] was determined as 43%. In addition, in series [4], the CC50 at 24 h was greater than 50 µM.
The pEC50 is the EC50 on a negative log10 scale, so that one unit is a factor of ten. Consider `NC(=O)c1cccc(NC(=O)[C@@H](NC(=O)c2ccc(-c3ccccc3)cc2)c2ccc(OCc3ccccc3)cc2)c1`, for which the inhibition result (at Trypsin (Homo sapiens); in series [2]) was “inactive” in each case. Moreover, the pEC50 at Genome polyprotein is 5.77. For the same molecule, in series [3], the inhibition was determined as 79%. Also, in series [4], the CC50 at 24 h was greater than 100 µM.
With `NCc1ccc(C(=O)N[C@H](C(=O)NCc2ccc(C(N)=O)cc2)c2ccc(OCc3ccccc3)cc2)cc1`, the inhibition result (on Trypsin (Homo sapiens); in series [2]) was “inactive” each time. Also, the pEC50 at Genome polyprotein was 4.54. Also, the inhibition in series [3] came to 24%. In addition, the CC50 at 24 h in series [4] is greater than 50 µM.
Turning to `CCCCCC(=O)N[C@H](C(=O)Nc1ccc(CO)cc1)c1ccc(OCc2ccccc2)cc1`, the inhibition result (on Trypsin (Homo sapiens); in series [2]) was “inactive” each time. Besides, at Genome polyprotein, the negative-log EC50 (pEC50) was 4.74. Also, the inhibition in series [3] came out at 48%. Besides, in series [4], the CC50 at 24 h was greater than 50 µM.
As to `NC(=O)c1cccc(NC(=O)[C@@H](NC(=O)c2ccc(Oc3ccccc3)cc2)c2ccc(Oc3ccccc3)cc2)c1`, the inhibition entry (at Trypsin (Homo sapiens); in series [2]) was “inactive” throughout. At Genome polyprotein, the pEC50 was 5.54. In series [3], the inhibition was 73%. For the same molecule, in series [4], the CC50 at 24 h is greater than 50 µM.
Regarding `CCCCCC(=O)N[C@H](C(=O)NCc1ccc(NC(C)=O)cc1)c1ccc(OCc2ccccc2)cc1`, the inhibition entry (at Trypsin (Homo sapiens); in series [2]) was “inactive” in each case. Also, the pEC50 on Genome polyprotein is 4.85. In series [3], the inhibition was determined as 55%. The CC50 at 24 h in series [4] is greater than 100 µM.
Regarding `CCCCCC(=O)N[C@H](C(=O)NCCc1ccc(C(N)=O)cc1)c1ccc(OCc2ccccc2)cc1`, the inhibition entry (at Trypsin (Homo sapiens); in series [2]) was “inactive” in each case. The pEC50 on Genome polyprotein was 5.11. In addition, in series [3], the inhibition was found to be 62%. For the same molecule, the CC50 at 24 h in series [4] was greater than 100 µM.
As to `CCCCCC(=O)N[C@H](C(=O)NCc1ccc(C(N)=O)cc1)c1ccc(OCc2ccc(C(C)(C)C)cc2)cc1`, the inhibition entry (on Trypsin (Homo sapiens); in series [2]) was “inactive” throughout. Further, the inhibition result in series [1] was “Active”. Besides, in series [3], the inhibition is less than 10%. Also, the CC50 at 24 h in series [4] is greater than 12.5 µM.
Turning to `NC(=O)c1ccc(CNC(=O)[C@@H](NC(=O)c2cccs2)c2ccc(OCc3ccccc3)cc2)cc1`, the inhibition entry (at Trypsin (Homo sapiens); in series [2]) was “inactive” throughout. In addition, the pEC50 on Genome polyprotein was 5.08. For the same molecule, the inhibition in series [3] came out at 72%. The CC50 at 24 h in series [4] was greater than 50 µM.
As to `NC(=O)c1ccc(CNC(=O)[C@@H](NC(=O)Cc2ccc(-c3ccccc3)cc2)c2ccc(OCc3ccccc3)cc2)cc1`, the inhibition result (on Trypsin (Homo sapiens); in series [2]) was “inactive” throughout. The inhibition result in series [1] is “Active”. Moreover, the inhibition in series [3] was found to be 25%. In addition, the half-maximal cytotoxic concentration (CC50) at 24 h in series [4] is greater than 50 µM.
As for `NC(=O)c1cccc(NC(=O)[C@@H](NC(=O)c2ccc3ccccc3c2)c2ccc(OCc3ccccc3)cc2)c1`, the inhibition result (at Trypsin (Homo sapiens); in series [2]) was “inactive” throughout. Besides, the negative-log EC50 (pEC50) at Genome polyprotein is 5.35. For the same molecule, the inhibition in series [3] was 71%. Besides, the CC50 at 24 h in series [4] was greater than 100 µM.
Take `CCCCCC(=O)N[C@H](C(=O)NCc1ccc(C(=O)NN)cc1)c1ccc(OCc2ccccc2)cc1`: the inhibition result (on Trypsin (Homo sapiens); in series [2]) was “inactive” each time. Besides, the inhibition entry in series [1] is “Active”.
In the case of `Cc1ccc(C)c(OCCCC(C)(C)C(=O)N[C@H](C(=O)Nc2cccc(C(N)=O)c2)c2ccc(OCc3ccccc3)cc2)c1`, the inhibition entry (at Trypsin (Homo sapiens); in series [2]) was “inactive” each time. Further, on Genome polyprotein, the pEC50 is 5.77. For the same molecule, in series [3], the inhibition amounted to 82%. In series [4], the CC50 at 24 h is greater than 25 µM.
As to `CCCCCC(=O)N[C@H](C(=O)N1CCCCC1)c1ccc(OCc2ccccc2)cc1`, the inhibition result (on Trypsin (Homo sapiens); in series [2]) was “inactive” each time. For the same molecule, the pEC50 at Genome polyprotein was 4.89. The inhibition in series [3] worked out at 58%. Further, the CC50 at 24 h in series [4] worked out at 29 µM.
On to `NC(=O)c1ccc(CNC(=O)[C@@H](NC(=O)c2cc3ccccc3s2)c2ccc(OCc3ccccc3)cc2)cc1`, for which the inhibition entry (at Trypsin (Homo sapiens); in series [2]) was “inactive” in each case. Also, the pEC50 on Genome polyprotein is 5.18. Moreover, the inhibition in series [3] was 71%. Moreover, the CC50 at 24 h in series [4] was greater than 50 µM.
Turning to `COc1cccc(COc2ccc([C@H](NC(=O)c3ccc(Oc4ccccc4)cc3)C(=O)Nc3cccc(C(N)=O)c3)cc2)c1`, the inhibition entry (on Trypsin (Homo sapiens); in series [2]) was “inactive” in each case. The negative-log EC50 (pEC50) at Genome polyprotein was 5.68. In addition, the inhibition in series [3] was 73%. The CC50 at 24 h in series [4] is greater than 100 µM.
Consider `NC(=O)c1ccc(CNC(=O)[C@@H](NC(=O)CCc2ccccc2)c2ccc(OCc3ccccc3)cc2)cc1`, for which the inhibition entry (at Trypsin (Homo sapiens); in series [2]) was “inactive” each time. Besides, the pEC50 on Genome polyprotein was 4.92. Besides, the inhibition in series [3] came out at 57%. The CC50 at 24 h in series [4] was greater than 50 µM.
For the molecule `NC(=O)c1cccc(NC(=O)[C@@H](NC(=O)c2cccc(C(=O)N3CCOCC3)c2)c2ccc(OCc3ccccc3)cc2)c1`, the inhibition result (on Trypsin (Homo sapiens); in series [2]) was “inactive” each time. For the same molecule, at Genome polyprotein, the negative logarithm of the EC50 (pEC50) was 4.64. The inhibition in series [3] is 35%. The CC50 at 24 h in series [4] was greater than 100 µM.
`CCCCCC(=O)N[C@H](C(=O)NCc1ccc(C(N)=O)cc1)c1ccc(OCc2ccc(C(F)(F)F)cc2)cc1`: the inhibition result (at Trypsin (Homo sapiens); in series [2]) was “inactive” each time. Besides, the pEC50 at Genome polyprotein is 5.01. Also, in series [3], the inhibition is 53%. Also, in series [4], the CC50 at 24 h was greater than 100 µM.
For `CCCCCC(=O)N[C@H](C(=O)NCc1ccc(OC)cc1)c1ccc(OCc2ccccc2)cc1`, the inhibition result (on Trypsin (Homo sapiens); in series [2]) was “inactive” throughout. Also, the pEC50 at Genome polyprotein was 4.55. In addition, in series [3], the inhibition came to 35%. The CC50 at 24 h in series [4] is greater than 50 µM.
Take `CCCCC(=O)N[C@H](C(=O)NCc1ccc(C(N)=O)cc1)c1ccc(OCc2ccccc2)cc1`: the inhibition result (on Trypsin (Homo sapiens); in series [2]) was “inactive” throughout. The pEC50 on Genome polyprotein was 4.85. Moreover, the inhibition in series [3] was 38%. Also, in series [4], the CC50 at 24 h was greater than 100 µM.
Turning to `NC(=O)c1cccc(NC(=O)[C@@H](NC(=O)c2ccc(C(=O)N3CCOCC3)cc2)c2ccc(OCc3ccccc3)cc2)c1`, the inhibition result (at Trypsin (Homo sapiens); in series [2]) was “inactive” in each case. Further, the pEC50 at Genome polyprotein was 4.82. Further, the inhibition in series [3] was determined as 40%. Further, the CC50 at 24 h in series [4] was greater than 100 µM.
